High-throughput results as filed in PubChem BioAssay.
UBC13 inh – UBC13 polyubiquitin chain formation inhibitors, primary screen, biochemical, TR-FRET, uHTS. Ubiquitin-conjugating enzyme E2 N (Homo sapiens), P61088. inhibition, % at 20 µM. 330,000 compounds, 0.47% hits; in the data active means inhibition above about 45%, passing the limit was not always enough
Target sequence (P61088 whole entry, looked up): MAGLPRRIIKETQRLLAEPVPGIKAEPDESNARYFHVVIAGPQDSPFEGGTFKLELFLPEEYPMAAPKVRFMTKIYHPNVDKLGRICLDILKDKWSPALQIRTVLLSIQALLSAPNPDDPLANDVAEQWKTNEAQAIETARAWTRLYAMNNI
ZTA counter – ZTA (EBV) inhibition in EBNA-1 counter-screen; P03206; ZTA-DNA binding, fluorescence polarization; inhibition, % at 11 µM; 320,000 compounds, 0.15% hits; in the data active means inhibition above about 33%
Target sequence (P03206 whole entry, looked up): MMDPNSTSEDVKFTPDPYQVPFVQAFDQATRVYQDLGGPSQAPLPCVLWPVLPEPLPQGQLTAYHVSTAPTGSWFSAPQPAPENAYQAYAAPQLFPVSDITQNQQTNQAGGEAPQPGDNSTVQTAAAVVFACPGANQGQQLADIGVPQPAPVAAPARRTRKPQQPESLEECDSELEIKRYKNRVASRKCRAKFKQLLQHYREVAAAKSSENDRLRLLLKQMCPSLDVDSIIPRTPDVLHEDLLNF
Apaf1 inhib – inhibitors of human Apaf-1 apoptosome, primary screen, biochemical, DEVD-Rh110 fluorescence, uHTS | reconstituted apoptosome caspase-3 activity | 330,000 compounds, 0.71% hits | inhibition, % at 20 µM | AID 489030, 2010 | Apoptotic protease-activating factor 1 (Homo sapiens), O14727; active means inhibition of at least 40% at 20 µM
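Material: cell-free apoptosome with Apaf-1, procaspase-3 and caspase-9; Buffer or medium: Hepes pH 7.5 with detergent and BSA; Reagent: cytochrome c trigger plus (Z-DEVD)2-Rh110 caspase-3 substrate; Times: compound with Apaf-1, dATP, procaspase-3 30 min, then 50 min reaction, room temperature; Technique: Rh110 fluorescence intensity.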
PfM18AAP inh-1 – PfM18AAP inhibitors, malaria aminopeptidase, primary screen, biochemical, QFRET, recombinant enzyme | H-Glu-NHMec fluorogenic cleavage | inhibition, % at 7.35 µM | 290,000 compounds, 1.2% hits | AID 1822, 2009;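 active means inhibition above the campaign mean inhibition over all tested compounds plus 3 SD, cut at about 28% in these data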
EBNA-1 inh – EBNA-1 DNA-binding inhibitors, primary screen, biochemical, fluorescence polarization. inhibition, % at 14.8 µM. 300,000 compounds, 0.34% hits. AID 1950, 2009; in the data active means inhibition above about 28%
PfGluPho inh – PfG6PD enzyme inhibitors, primary screen, biochemical, fluorescence intensity, uHTS; PfGluPho enzyme, NADPH resazurin-diaphorase fluorescence; inhibition, % at 20 µM; AID 504690, 2011; 350,000 compounds, 0.78% hits; glucose-6-phosphate dehydrogenase-6-phosphogluconolactonase (Plasmodium falciparum 3D7);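 active means inhibition reaching at least a set limit at 20 µM in the primary screen, cut at about 59% in these data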
PfM18AAP inh-2 – PfM18AAP inhibitors, malaria aminopeptidase, confirmation, biochemical, QFRET, recombinant enzyme, triplicate; shares compounds with PfM18AAP inh-1; H-Glu-NHMec fluorogenic cleavage; inhibition, % at 7.35 µM; 2,400 compounds, 28% hits;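 active means mean inhibition over replicate wells above the hit cutoff set for the earlier primary screen, cut at about 29% in these data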
CTSL1 counter – cathepsin L1 inhibitors, retest, confirmation, counter-screen for PFM18AAP inhibitor project, biochemical, QFRET, triplicate; purified cathepsin L1, Z-Leu-Arg-MCA fluorescence; inhibition, % at 5.96 µM; shares compounds with PfM18AAP inh-1; 2,400 tested, under 10 active;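 active means average inhibition across replicates above the hit cutoff set in the earlier primary screen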
Each line names hits and unclear results; the compound was inactive in the other large screens (follow-up assays come after a bar, where shown). Rows were chosen to be rich in hits. Some 2.9% of all compounds tested hit in one or more screens of this group.

CCCCCCCCN1[C@@H](CC(=O)O)c2cc(C(F)(F)F)ccc2S1(=O)=O	none (no result: PfM18AAP inh-1)
CCOC(=O)c1c(NC(=O)CSc2ncn[nH]2)sc(C)c1C	PfM18AAP inh-1 48 | PfM18AAP inh-2 inactive | CTSL1 counter inactive
COc1ccc(OCC(O)CNC(=O)c2ccccc2)cc1 (stereo unspecified)	none
O=c1c(OC2OC(CO)C(O)C(O)C2OC2OC(CO)C(O)C(O)C2O)c(-c2ccc(O)cc2)oc2cc(O)cc(O)c12 (stereo unspecified)	none (no result: PfM18AAP inh-1)
O=C(CSc1ncn[nH]1)Nc1nc(-c2ccccc2)cs1	PfM18AAP inh-1 40 | PfM18AAP inh-2 46 | CTSL1 counter inactive
O=C(CN1CCN(S(=O)(=O)c2ccc(Br)cc2)CC1)c1ccc(O)c(O)c1	PfM18AAP inh-1 72 | PfM18AAP inh-2 40 | CTSL1 counter inactive
Cc1ccc(C(=O)NC(=S)NNC(=O)CC#N)cc1	PfM18AAP inh-1 33 | PfM18AAP inh-2 inactive | CTSL1 counter inactive
NC[C@H](Cc1ccccc1)NCCCCC1CCCCC1	none (no result: PfM18AAP inh-1, EBNA-1 inh)
COc1ccc(C(=O)NNC(=O)c2ccccn2)cc1	none
COCCCNC(=S)NNC(=S)Nc1ccc(OC)cc1	PfM18AAP inh-1 49 | PfM18AAP inh-2 inactive | CTSL1 counter inactive
CCN(CC(=O)Nc1ccc2c(c1)OCCO2)C(=O)/C=C/c1cccc(OC)c1OC	none (no result: PfM18AAP inh-1)
CN(C)c1ccc(/C=N/Nc2ccc(-n3ccnc3)nn2)cc1	PfM18AAP inh-1 34 | PfM18AAP inh-2 inactive | CTSL1 counter inactive
O=C(NCc1ccccn1)C(=O)N/N=C/c1ccc2c(c1)OCO2	PfM18AAP inh-1 37 | PfM18AAP inh-2 inactive | CTSL1 counter inactive
Cc1ccc(-c2nn3c(C)nnc3c3ccccc23)cc1S(=O)(=O)NC(C)(C)CO	none
CN1c2ccccc2C(C)(C)[C@]12C=Cc1cc(O)ccc1O2	PfM18AAP inh-1 48 | PfM18AAP inh-2 inactive | CTSL1 counter inactive
CN(CC(=O)Nc1cccc(F)c1)C(=O)c1ccccc1-n1cnnn1	none (no result: ZTA counter, PfM18AAP inh-1, EBNA-1 inh)
CNc1nc(=S)[nH]c2ccccc12	none
CC(=O)Nc1cc2c(cc1[N+](=O)[O-])-c1ccccc1C2=NO	none (no result: UBC13 inh, ZTA counter, Apaf1 inhib, PfM18AAP inh-1, EBNA-1 inh)
OCCC1CN(Cc2ccccc2-c2ccco2)CCN1C1CCCC1 (stereo unspecified)	none
CCCCOc1ccc(/C(O)=C2/C(=O)C(=O)N(Cc3cccnc3)C2c2ccncc2)c(C)c1 (stereo unspecified)	none
O=S(=O)(NNc1nccc(C(F)(F)F)n1)c1cccc(Cl)c1Cl	PfM18AAP inh-1 56 | PfM18AAP inh-2 inactive | CTSL1 counter inactive
O=C(O)CCC(=O)Nc1sc2c(c1C(=O)Nc1ccccc1)CCCCC2	PfM18AAP inh-1 37 | PfM18AAP inh-2 inactive | CTSL1 counter inactive
O=c1nc(/C=C/c2ccc(O)c(O)c2)oc2ccccc12	PfM18AAP inh-1 63 (no result: UBC13 inh, ZTA counter, Apaf1 inhib, EBNA-1 inh) | PfM18AAP inh-2 56 | CTSL1 counter inactive
Cc1ccc(-n2c(Cc3cccn3C)nnc2SCC(=O)Nc2ccc3c(c2)OCO3)cc1	none
Cc1cc(NO)nc(-c2ccc(Br)cc2)n1	PfM18AAP inh-1 56 | PfM18AAP inh-2 32 | CTSL1 counter inactive
C[C@@H](C(=O)N1CCN(C(=O)OC(C)(C)C)CC1)n1cc(-c2cn([C@@H](C)C(=O)N3CCN(C(=O)OC(C)(C)C)CC3)nn2)nn1	none (no result: ZTA counter, PfM18AAP inh-1, EBNA-1 inh, PfGluPho inh)
NC(=O)CS(=O)(=O)c1ccc(Cl)cc1	PfM18AAP inh-1 40 | PfM18AAP inh-2 inactive | CTSL1 counter inactive
